Results published in paper PMC2151622 (The Journal of General Physiology, 2007).
Residue numbers refer to the chain shown, from its start. Like-named read-outs stand apart in the source and are kept apart here.

Tests used:
Format in all cases: cell-based, rabbit
D444C-EAAC1 = target: T1, D444C-EAAC1 (Oryctolagus cuniculus, UniProt P31597, D444C); assay: Blockade of sodium-dependent transient currents; details: for Decay time of transient currents blocked: at −100 mV
T1 sequence (P31597 1-524 D444C): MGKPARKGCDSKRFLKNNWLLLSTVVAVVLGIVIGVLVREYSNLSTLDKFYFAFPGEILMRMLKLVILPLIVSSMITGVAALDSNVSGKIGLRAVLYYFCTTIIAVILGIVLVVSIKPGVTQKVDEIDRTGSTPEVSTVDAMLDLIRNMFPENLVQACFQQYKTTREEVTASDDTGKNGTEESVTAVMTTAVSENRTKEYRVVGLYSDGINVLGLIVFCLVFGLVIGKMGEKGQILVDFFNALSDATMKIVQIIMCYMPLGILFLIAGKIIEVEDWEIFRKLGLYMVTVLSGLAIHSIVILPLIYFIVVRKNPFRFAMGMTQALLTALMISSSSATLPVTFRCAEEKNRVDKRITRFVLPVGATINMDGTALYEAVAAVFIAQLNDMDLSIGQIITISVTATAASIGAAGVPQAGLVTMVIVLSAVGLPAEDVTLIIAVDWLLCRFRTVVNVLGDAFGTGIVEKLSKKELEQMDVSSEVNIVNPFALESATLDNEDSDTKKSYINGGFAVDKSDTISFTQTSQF
Outline: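 Steps from −25 mV to −100…+40 mV. Transients taken as current without minus current with compound. Charge is the sum of integrals at −100 and +40 mV, normalised to 10 mM of the same compound. IC50 from a generalized Hill fit; decay from a first-order exponential; 3–10 oocytes.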

D444E-EAAC1 = target: T2, D444E-EAAC1 (Oryctolagus cuniculus, UniProt P31597, D444E); assay: Blockade of sodium-dependent transient currents
T2 sequence (P31597 1-524 D444E): T1 sequence (P31597 1-524 D444C) with C444E
Outline: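 Oocytes expressing the mutant were voltage clamped in ND96 (pH 7.5, HEPES) and stepped from −25 mV. Transients are buffer current minus buffer-plus-compound current. Charge is the sum of current–time integrals at −100 and +80 mV, normalised to 1 mM L-aspartate or 15 mM succinate, and fitted to a generalized Hill equation. Decay constants come from a first-order exponential fit; mean ± SEM of 3–10 oocytes.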

D444S-EAAC1 = target: T3, D444S-EAAC1 (Oryctolagus cuniculus, UniProt P31597, D444S); assay: Blockade of sodium-dependent transient currents; details: for Decay time of transient currents blocked: at −100 mV
T3 sequence (P31597 1-524 D444S): T1 sequence (P31597 1-524 D444C) with C444S
Outline: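 Oocytes expressing the mutant were clamped in sodium ND96 and given 250-ms pulses from −25 mV to −100…+40 mV, with and without compound; TBOA was added to a stopped bath. Isolated transients (without minus with compound) were integrated at −100 and +40 mV and summed. Charge was normalised to 10 mM of each compound and Hill-fitted; 4–6 oocytes. Decay came from an exponential fit; 3–10 oocytes.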

WT-EAAC1 = target: T4, WT-EAAC1 (Oryctolagus cuniculus, UniProt P31597); details: NaSCN-based buffer
T4 sequence (P31597 1-524): T1 sequence (P31597 1-524 D444C) with C444D
Outline: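 Two-electrode voltage clamp of oocytes in buffer with all NaCl replaced by NaSCN, grounded through a 2% agarose/2 M KCl bridge. Compounds were 2 mM; TBOA (10 μM) was added to a stopped bath. Steps from −25 mV to −100…+40 mV. Net steady-state current (with minus without) was normalised to the L-aspartate current at +40 mV; mean ± SEM of 3 oocytes (L-aspartate n = 6).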

D444C mutant EAAC1 = target: T5, D444C mutant EAAC1 (Oryctolagus cuniculus, UniProt P31597, D444C); details: 10 min
T5 sequence (P31597 1-524 D444C): T1 sequence (P31597 1-524 D444C)

T448A mutant EAAC1 = target: T6, T448A mutant EAAC1 (Oryctolagus cuniculus, UniProt P31597, T448A); assay: Uptake of D-[3H]-aspartate in Xenopus laevis oocytes expressing T448A; details: 20 min in ND96
T6 sequence (P31597 1-524 T448A): T1 sequence (P31597 1-524 D444C) with C444D, T448A

D444N mutant EAAC1 = target: T7, D444N mutant EAAC1 (Oryctolagus cuniculus, UniProt P31597, D444N); assay: Blockade of transient currents
T7 sequence (P31597 1-524 D444N): T1 sequence (P31597 1-524 D444C) with C444N

## N[C@H](C(=O)O)[C@H](OCc1ccccc1)C(=O)O (racemic) [TBOA, DL-threo-β-benzyloxyaspartate]
D444C-EAAC1; D444C, 10 μM D,L-TBOA
  Decay time of transient currents blocked: 4.8 ± 0.3 ms
D444C-EAAC1; read-out: IC50 for substrates/blockers of charge movements, D444C, Xenopus oocytes, mean ± SEM
  IC50: 1.9 ± 0.2 µM
D444E-EAAC1; 10 μM D,L-TBOA, at +80 mV
  Decay time of transient currents blocked: 5.6 ± 1.2 ms
D444E-EAAC1; read-out: IC50 for substrates/blockers of charge movements, Xenopus oocytes, mean ± SEM
  IC50: 1.8 ± 0.4 µM
D444S-EAAC1; D444S, 160 μM D,L-TBOA
  Decay time of transient currents blocked: 6 ± 0.6 ms
D444S-EAAC1; read-out: IC50 for substrates/blockers of charge movements, D444S, Xenopus oocytes, mean ± SEM
  IC50: 31 ± 8 µM
WT-EAAC1; 10 μM D,L-TBOA
  Effect on the anion conductance: decreased

## N[C@H](CC(=O)O)C(=O)O [D-Aspartate, D-aspartate]
D444C-EAAC1
  IC50: 8 ± 1 µM
D444C-EAAC1; D444C, 10 mM compound
  Decay time of transient currents blocked: 18.4 ± 1 ms
D444S-EAAC1
  IC50: 1370 ± 360 µM
D444S-EAAC1; D444S, 10 mM compound
  Decay time of transient currents blocked: 12.8 ± 0.6 ms

## [3H]C(C(=O)O)C([3H])(N)C(=O)O [D-[^3H]-aspartate, D-[2,3-^3H]-aspartic acid]
D444C mutant EAAC1
  D-[3H]-aspartate uptake relative to WT-EAAC1: ~5%
T448A mutant EAAC1
  Uptake of D-[3H]-aspartate relative to WT: ~20%

## NCCCC(=O)O [GABA]
D444S-EAAC1; D444S, 5 mM, sodium 96 mM
  Inhibition of the transient currents: unable to inhibit
WT-EAAC1; 2 mM
  Effect on the anion conductance: not seen

## O=C(O)CCCC(=O)O [Glutarate, glutarate]
D444C-EAAC1
  IC50: 260 ± 40 µM
D444S-EAAC1; D444S, 2 mM, unpublished data
  Inhibition of transient currents of similar size as succinate: capable of inhibiting

## N[C@@H](CCC(=O)O)C(=O)O [L-Glutamate, L-glutamate]
D444C-EAAC1
  IC50: 29 ± 3 µM
D444C-EAAC1; D444C, 10 mM compound
  Decay time of transient currents blocked: 17.7 ± 1 ms
D444E-EAAC1; IC50 for substrates/blockers of charge movements, Xenopus oocytes, mean ± SEM
  IC50: 24.4 ± 2.2 µM
D444S-EAAC1
  IC50: 1220 ± 160 µM
D444S-EAAC1; D444S, 10 mM compound
  Decay time of transient currents blocked: 11.0 ± 1.2 ms
D444N mutant EAAC1
  IC50: 718 ± 217 µM
